# Screens from PubChem BioAssay.
# SR-BI DiI inh = inhibitors of SR-BI mediated HDL lipid uptake, primary screen, ldlA[mSR-BI] cells, fluorescence, single point; inhibition, % at 12.5 µM; ldlA[mSR-BI] CHO cells, DiI-HDL uptake fluorescence, 3 h; Scavenger receptor class B member 1 (Mus musculus), Q61009; 320,000 tested, 0.96% active;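 active = mean replicate inhibition of at least 70% and a set share of replicates each scoring 70 or more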;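 note: 0% = median of neutral control wells and 100% = median of positive control wells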
# Target sequence (Q61009 whole entry, looked up): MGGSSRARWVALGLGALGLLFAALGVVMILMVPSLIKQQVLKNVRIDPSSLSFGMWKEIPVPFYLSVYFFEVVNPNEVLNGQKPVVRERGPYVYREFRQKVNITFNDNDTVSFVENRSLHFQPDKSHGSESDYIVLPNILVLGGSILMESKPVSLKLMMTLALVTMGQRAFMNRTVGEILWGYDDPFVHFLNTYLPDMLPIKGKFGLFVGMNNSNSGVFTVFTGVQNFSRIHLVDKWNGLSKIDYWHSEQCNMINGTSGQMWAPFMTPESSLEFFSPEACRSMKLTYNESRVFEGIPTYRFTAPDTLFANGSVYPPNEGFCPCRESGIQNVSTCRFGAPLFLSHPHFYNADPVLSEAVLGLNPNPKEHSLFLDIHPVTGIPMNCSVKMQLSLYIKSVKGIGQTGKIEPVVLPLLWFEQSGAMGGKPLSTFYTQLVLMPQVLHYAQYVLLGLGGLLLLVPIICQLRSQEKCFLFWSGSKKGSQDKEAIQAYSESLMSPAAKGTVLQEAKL
# JMJD2C inh = inhibitors of GASC-1 histone demethylase, primary screen, biochemical, fluorescence, DELFIA europium. GST-JMJD2C(1-420) H3K9me3 demethylation. 330,000 tested, 0.069% active. Lysine-specific demethylase 4C (Homo sapiens), Q9H3R0. inhibition, % at 2.35 µM;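 active = more than half of a compound's replicate wells show inhibition beyond 50%, single wells judged on their own value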;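 note: signal counts dimethyl H3K9 product captured on neutravidin plate; 0% = median of DMSO wells and 100% = 0.3 times that DMSO median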
# AHR act = AHR activators, primary screen, cell-based, luminescence, luciferase reporter, human; Aryl hydrocarbon receptor (Homo sapiens), P35869; AHR-responsive luciferase reporter cells; activation, % at 5 µM; 320,000 tested, 2.5% active; AID 2796, 2010; in the data active = activation above about 47%;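 note: 0% = vehicle wells and 100% = reference agonist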
# SR-BI uptake up = activators of SR-BI mediated DiI-HDL uptake, primary screen, ldlA[mSR-BI] CHO cells, DiI fluorescence; 3 h; 100 = double the neutral-control signal; activation, % at 12.5 µM; 320,000 tested, 0.096% active; AID 504775, 2011;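 active = mean replicate activation of at least 60% and every replicate at or above 60%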;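 note: 0% = median plate neutral-control signal and 100% = twice that signal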
#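 System: LDL receptor-deficient CHO ldlA cells overexpressing murine SR-BI | Timing: 3 h uptake period with compound, 37 °C | Medium: HEPES-buffered (25 mM, pH 7.4) F12 plus 0.5% BSA | Dosing: Single-point compound dose | Signal: Bottom-read fluorescence, 550/595 nm | Read-out: Retained DiI signal reflecting DiI-HDL uptake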
# GAA850 FXN act = FXN promoter activators, primary screen, cell-based, luciferase luminescence, HEK293 lucGAA850; activation, % at 6 µM; HEK293 lucGAA850 FXN promoter luciferase reporter, 24 h; percent of 10 µM SAHA response; 360,000 tested, 0.56% active;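 active = activation above the average of all compounds screened plus 3 SD, cutoff fixed separately per campaign, cut at about 7.5% in these data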;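 note: 0% = DMSO wells and 100% = 10 µM SAHA wells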
# * marks the source's active call; other numbers are inactive results; / = no result shown. Hits are enriched below; roughly 3.7% of the tested compounds scored in any of these assays.
SMILES,SR-BI DiI inh,JMJD2C inh,AHR act,SR-BI uptake up,GAA850 FXN act
COc1ccc(OC)c(Nc2nc(NCCCN(C)C)nc(N)c2[N+](=O)[O-])c1,2,24,38,-2,1
COC(=O)c1cc(NC(=O)c2cc(-c3ccccc3Cl)oc2C(F)(F)F)ccc1N1CCOCC1,84*,-1,3,-84,-1
COc1cccc(NC(=O)c2ccc3nsnc3c2)c1,32,14,20,-32,2
O=C(NC1CC1)c1sccc1-n1cccc1,-16,14,-1,16,1
CN1CCc2c(OCC(=O)NC3CCCCC3)cccc2C1=O,-9,9,1,9,1
COc1ccc(C(=O)NC(C(=O)NCC2(N3CCCCC3)CCCCC2)C(C)C)cc1 (stereo not drawn),3,/,1,-3,2
Clc1ccc(-c2nnc3sc(-c4ccc(Br)o4)nn23)cc1,6,-13,61*,-6,2
N=c1c(-c2nc3ccccc3[nH]2)cc(C(=O)c2cccs2)nn1-c1ccccc1,62,6,25,-62,3
CN(c1ccccc1)S(=O)(=O)c1ccc(C(=O)N2CCCC(C(F)(F)F)C2)cc1 (stereo not drawn),9,-1,4,-9,0
CCOCCc1nn2c(=O)cc(CSCC(=O)Nc3ccccc3)nc2s1,-6,-30,3,6,0
CCCN1CCC2(CC1)C(C#N)=C(N)Oc1c2sc2nc(C)cc(C)c12,-17,0,61*,17,1
COC(=O)c1ccccc1NC(=O)Nc1ccc2c(c1)OCO2,2,-4,5,-2,2
CCCNC(=O)C1(C)CCCN(C(=O)c2ccccc2OC(F)(F)F)C1 (stereo not drawn),/,/,/,/,0
COc1ccc(OC)c(NC(=O)c2ccc(OCC(=O)N3CCOCC3)c(OC)c2)c1,73*,-8,-3,-73,0
O=C(N/N=C/c1cccn1-c1ccc([N+](=O)[O-])cc1)c1cccnc1,89*,3,32,-89,-3
O=C(NC(=S)NNC(=O)c1ccccc1O)c1ccc(F)cc1,125*,8,7,-125,-1
CCC1=NN(C(=O)c2ccc([N+](=O)[O-])cc2)C(O)(c2ccccc2)C1 (stereo not drawn),82*,3,13,-82,0
CC(=O)c1ccc(NC(=O)CN2C(=O)/C(=C/C=C/c3ccccc3)SC2=S)cc1,72*,-27,1,-72,0
Cc1cnccc1CN(C)Cc1cn(C)nc1-c1cccc(Cl)c1,-2,2,67*,2,-1
CC(C)OC(=O)/C(=C\c1ccc2c(c1)c1ccccc1n2C)NC(=O)c1ccccc1,63,-3,75*,-63,3
CCOc1ccc(S(=O)(=O)N2CN(c3cccc(C(C)=O)c3)c3nc4ccccc4nc32)cc1,-12,-5,56*,12,1
CCOc1ccc2oc(C(=O)NNC(=O)c3ccccc3O)c(C)c2c1,131*,-6,12,-131,3
CC(=O)c1c(C)[nH]c(C(=O)Nc2ccccc2Cl)c1C,27,-6,59*,-27,5
O=C(Nc1ccccc1F)c1cc(-c2ccco2)nc2ccccc12,32,-19,60*,-32,2
COc1cc(Nc2nnc(C)s2)c(Cl)cc1Cl,32,0,71*,-32,1
SMILES,SR-BI DiI inh,JMJD2C inh,AHR act,SR-BI uptake up,GAA850 FXN act
CC(C)C(=O)Nc1ccc2nn(-c3ccc(F)cc3)nc2c1,15,6,-4,-15,3
CCCCN(C(=O)c1cccc(S(=O)(=O)N2CCCC2)c1)c1c(N)n(CCC)c(=O)[nH]c1=O,-70,11,-2,70*,1
CN(Cc1ccon1)Cc1cn[nH]c1-c1ccc(-c2ccccc2)cc1,-16,-7,52*,16,0
Cn1cc([C@@H]2C[C@H]3CN(C4CCCC4)C(=O)[C@]34CCCN24)c(-c2ccccc2)n1,-11,19,1,11,0
Cc1nnc(NC(=O)c2csc3c2CCCC3)s1,/,6,55*,/,/
CCOC(=O)N1CCN(S(=O)(=O)c2ccc(C(=O)NNc3nc4ccc(Cl)cc4s3)cc2)CC1,128*,-18,19,-128,-2
COc1ccc(C(=O)Nc2ccccc2N2CCCCC2)cc1[N+](=O)[O-],78*,2,13,-78,6
Cc1ccc(-n2c(=S)[nH]c3c(oc4ccccc43)c2=O)cc1C,2,5,14,-2,0
Cc1ccc(C(=O)NNC2CC(=O)N(c3ccc4c(c3)OCCO4)C2=O)cc1 (stereo not drawn),0,12,6,0,1
